Calls of active or inactive are those of the source. The rule behind the calls is not given here.
Legend:
Histone deacetylase 1 = Histone deacetylase 1 (Homo sapiens, UniProt Q13547); assay: Inhibition of human HDAC1 in U937 cells by immunoprecipitation assay; type: cell-based, U-937
Histone deacetylase 4 = Histone deacetylase 4 (Homo sapiens, UniProt P56524); assay: Inhibition of human HDAC4 in U937 cells by immunoprecipitation assay; type: cell-based, U-937
U-937 [1] = assay: Induction of granulocytic differentiation in human U937 cells assessed as CD11c expression at 5 uM after 30 hrs; type: functional
Method in brief: (§1)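 U937 cells stimulated 30 h at 5 µM; granulocytic differentiation measured as CD11c expression, reported as percent CD11c-positive/PI-negative cells; SAHA and MS-275 at 5 µM as references.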

U-937 [2] = assay: Induction of p21 expression in human U937 cells at 5 uM after 24 hrs; type: functional, cell-based
Method in brief: (§2)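 U937 cells exposed at 5 µM for 24 h; induction of p21WAF1/CIP1 assessed alongside histone H3 and α-tubulin acetylation.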

U-937 [3] = assay: Cell cycle arrest in human U937 cells assessed as accumulation at G2 phase at 5 uM after 30 hrs; type: functional, cell-based
Method in brief: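 U937 human leukemia cells exposed to compound at 5 µM for 30 h; cell-cycle distribution analysed, arrest read as accumulation in S or G2 phase; SAHA and MS-275 at 5 µM as reference drugs.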

U-937 [4] = assay: Induction of histone H4 hyperacetylation in human U937 cells; type: functional, cell-based
U-937 [5] = assay: Induction of alpha tubulin hyperacetylation in human U937 cells; type: functional, cell-based
Method in brief: (§3)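 U937 cells exposed at 5 µM for 24 h; acetylation of histone H3 and α-tubulin assessed as markers of class I HDAC and HDAC6 inhibition, respectively.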

U-937 [6] = assay: Induction of apoptosis in human U937 cells; type: functional, cell-based
Method in brief: (§4)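 U937 cells exposed at 5 µM for 30 h; apoptosis quantified by Annexin V/propidium iodide double staining, expressed as percent apoptotic cells; SAHA and MS-275 at 5 µM as references.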

U-937 [7] = assay: Induction of granulocytic differentiation in human U937 cells; type: functional, cell-based; method in brief: as §1
U-937 [8] = assay: Induction of apoptosis in human U937 cells at 5 uM after 30 hrs; type: functional; method in brief: as §4
U-937 [9] = assay: Induction of p21 expression in human U937 cells; type: functional, cell-based; method in brief: as §2
U-937 [10] = assay: Induction of histone H4 hyperacetylation in human U937 cells at 5 uM; type: functional, cell-based
U-937 [11] = assay: Induction of histone H3 hyperacetylation in human U937 cells at 5 uM; type: functional, cell-based; method in brief: as §3
U-937 [12] = assay: Induction of alpha tubulin hyperacetylation in human U937 cells at 5 uM; type: functional, cell-based; method in brief: as §3

Histone deacetylase 4, sequence (P56524 whole entry): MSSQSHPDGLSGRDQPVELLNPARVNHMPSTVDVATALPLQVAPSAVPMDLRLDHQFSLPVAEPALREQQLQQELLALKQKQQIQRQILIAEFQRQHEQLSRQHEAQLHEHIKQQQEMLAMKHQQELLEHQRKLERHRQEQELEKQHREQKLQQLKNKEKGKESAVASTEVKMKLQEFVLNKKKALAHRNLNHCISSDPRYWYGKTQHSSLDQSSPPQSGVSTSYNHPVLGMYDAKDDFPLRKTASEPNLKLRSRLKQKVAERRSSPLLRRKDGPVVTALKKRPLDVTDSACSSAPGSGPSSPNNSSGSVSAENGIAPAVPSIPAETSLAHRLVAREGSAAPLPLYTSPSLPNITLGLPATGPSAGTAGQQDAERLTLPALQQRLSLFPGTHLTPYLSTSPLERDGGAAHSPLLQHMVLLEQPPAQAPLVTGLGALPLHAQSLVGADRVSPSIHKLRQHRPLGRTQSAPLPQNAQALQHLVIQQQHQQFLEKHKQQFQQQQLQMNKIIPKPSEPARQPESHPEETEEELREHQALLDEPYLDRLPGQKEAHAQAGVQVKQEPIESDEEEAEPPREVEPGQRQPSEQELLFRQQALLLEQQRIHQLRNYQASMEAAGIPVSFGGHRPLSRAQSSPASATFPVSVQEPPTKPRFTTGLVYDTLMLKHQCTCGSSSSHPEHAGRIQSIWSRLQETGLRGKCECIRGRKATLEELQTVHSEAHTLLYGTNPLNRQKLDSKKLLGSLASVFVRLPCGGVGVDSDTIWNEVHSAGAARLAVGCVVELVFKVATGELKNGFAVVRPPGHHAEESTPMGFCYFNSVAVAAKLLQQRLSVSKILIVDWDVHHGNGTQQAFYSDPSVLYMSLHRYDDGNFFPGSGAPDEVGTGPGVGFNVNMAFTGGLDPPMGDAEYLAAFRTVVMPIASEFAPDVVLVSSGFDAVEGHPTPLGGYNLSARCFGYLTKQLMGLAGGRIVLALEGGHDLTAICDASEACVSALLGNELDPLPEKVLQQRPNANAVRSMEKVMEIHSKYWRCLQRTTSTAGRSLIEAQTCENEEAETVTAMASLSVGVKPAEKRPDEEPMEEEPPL
Histone deacetylase 1, sequence (Q13547 whole entry): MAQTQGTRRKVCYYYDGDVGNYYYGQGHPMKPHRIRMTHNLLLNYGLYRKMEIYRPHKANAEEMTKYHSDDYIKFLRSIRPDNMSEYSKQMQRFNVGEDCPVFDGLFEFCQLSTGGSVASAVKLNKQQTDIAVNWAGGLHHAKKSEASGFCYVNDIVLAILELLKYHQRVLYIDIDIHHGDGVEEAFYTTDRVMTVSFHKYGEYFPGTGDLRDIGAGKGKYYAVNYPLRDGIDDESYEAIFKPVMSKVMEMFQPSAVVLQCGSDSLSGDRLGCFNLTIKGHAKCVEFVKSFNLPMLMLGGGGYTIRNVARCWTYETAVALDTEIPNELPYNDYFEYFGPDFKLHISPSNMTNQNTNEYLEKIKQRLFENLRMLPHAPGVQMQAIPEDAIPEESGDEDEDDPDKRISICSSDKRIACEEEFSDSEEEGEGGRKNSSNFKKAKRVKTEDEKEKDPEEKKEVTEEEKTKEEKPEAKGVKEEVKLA

SMILES	Activity (U-937 [1])	Activity (U-937 [2])	Activity (U-937 [8])	also measured
Nc1ccccc1NC(=O)c1ccc(CSc2nc(-c3ccccc3)cc(=O)[nH]2)cc1	47.6%	Active		IC50 (Histone deacetylase 1): 0.2 µM; IC50 (Histone deacetylase 4): 125 µM; Activity (U-937 [3]): Active
Nc1ccccc1NC(=O)CCCCCc1nc(-c2ccc(-c3ccccc3)cc2)cc(=O)[nH]1	45.9%	Active		
Nc1ccccc1NC(=O)c1ccc(CNC(=O)OCc2cccnc2)cc1 [ENTINOSTAT]	30.8%		3.5%	Activity (U-937 [4]): Active; Activity (U-937 [5]): inactive; Activity (U-937 [6]): inactive; Activity (U-937 [7]): Active
O=C(CCCCCCC(=O)Nc1ccccc1)NO [VORINOSTAT]	21.5%		16.8%	Activity (U-937 [4]): Active; Activity (U-937 [5]): Active; Activity (U-937 [9]): Active; Activity (U-937 [6]): Active; Activity (U-937 [7]): Active
Nc1cccc2cccc(NC(=O)CCCCSc3nc(-c4ccccc4)cc(=O)[nH]3)c12	30.3%	Active		
Nc1ccccc1NC(=O)CCCCSc1nc(-c2ccccc2)cc(=O)[nH]1		Active		
O=C(CCCCCC(=O)Nc1ccccc1O)Nc1ccccc1	36.6%			
Nc1ccccc1NC(=O)CCCCCc1nc(-c2ccccc2)cc(=O)[nH]1		Active	4.8%	
Nc1cccc2cccc(NC(=O)CCCCCc3nc(-c4ccc(-c5ccccc5)cc4)cc(=O)[nH]3)c12	67.6%			
Nc1ccccc1NC(=O)CCCCCC(=O)Nc1ccccc1	18.3%			Activity (U-937 [10]): Active; Activity (U-937 [11]): Active; Activity (U-937 [12]): inactive
